The results in this text go back to ChEMBL document CHEMBL5346963, “Innovative Strategy toward Mutant CFTR Rescue in Cystic Fibrosis: Design and Synthesis of Thiadiazole Inhibitors of the E3 Ligase RNF5” (J Med Chem, 2023).

Active and inactive are the calls of the source. Unless noted, the rule behind the calls is not given here.

One may read the EC50 as the concentration giving half of the maximal effect.

Data set [1] has as its system Cystic fibrosis transmembrane conductance regulator (Homo sapiens), P13569 [F508del]. The data set is described as follows: Corrector activity at CFTR F508del mutant in human CFBE41o- cells assessed as increase in CFTR mutant activity at 5 uM in presence of VX-809 incubated for 24 hrs. In kind it is cell-based. The procedure, abridged: (§1)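 CFBE41o– cells stably expressing F508del-CFTR and HS-YFP were treated 24 h after seeding; DMSO and VX-809 (1 μM) served as controls. Cells were stimulated 25 min with forskolin (20 μM) plus VX-770 (1 μM). YFP was read for 2 s before and 12 s after iodide injection. Initial slope came from an exponential fit of the final 11 s. Three independent experiments.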

Data set [2] relates to CFBE41o-. As to the kind of experiment: Antiproliferative activity against human CFBE41o- cells harbouring CFTR F508del mutant/HS-YFP at 5 uM incubated for 48 hrs. It is filed as toxicity, cell-based. The procedure, abridged:
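Cells plated at 5000/well and treated after 6 h with compound (5 μM) or DMSO. Cell-covered area was followed by the YFP signal over 48 h on a high-content imager. Means ± SEM, n = 6. Three independent experiments; ANOVA with Dunnett test.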

The test system of data set [3] is CFBE41o-. The data set is described as follows: Induction of autophagy in human CFBE41o- cells harbouring CFTR F508del mutant assessed as increase in number of autophagic vacuoles at 5 uM incubated for 24 hrs by confocal microscopy based analysis. It is filed as functional, cell-based. The procedure, abridged:
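CFBE41o– F508del/HS-YFP cells (50,000/well) were treated 24 h with compound (5 μM), VX-809 (1 μM) or DMSO. SAR405 (2 μM) and torin1 (20 nM) were added near the end of incubation. Cells were then loaded with 50 μM MDC in PBS for 10 min at 37 °C, washed, and imaged. MDC spot number was normalized to control. n = 3; ANOVA with Dunnett test.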

The target of data set [4] is Cystic fibrosis transmembrane conductance regulator (Homo sapiens, UniProt P13569, F508DEL). As to the kind of experiment: Corrector activity at CFTR F508del mutant in human CFBE41o- cells incubated for 25 mins by microplate reader based analysis. It is filed as cell-based. The procedure, abridged: as §1
Sequence of Cystic fibrosis transmembrane conductance regulator (P13569 as listed by the source): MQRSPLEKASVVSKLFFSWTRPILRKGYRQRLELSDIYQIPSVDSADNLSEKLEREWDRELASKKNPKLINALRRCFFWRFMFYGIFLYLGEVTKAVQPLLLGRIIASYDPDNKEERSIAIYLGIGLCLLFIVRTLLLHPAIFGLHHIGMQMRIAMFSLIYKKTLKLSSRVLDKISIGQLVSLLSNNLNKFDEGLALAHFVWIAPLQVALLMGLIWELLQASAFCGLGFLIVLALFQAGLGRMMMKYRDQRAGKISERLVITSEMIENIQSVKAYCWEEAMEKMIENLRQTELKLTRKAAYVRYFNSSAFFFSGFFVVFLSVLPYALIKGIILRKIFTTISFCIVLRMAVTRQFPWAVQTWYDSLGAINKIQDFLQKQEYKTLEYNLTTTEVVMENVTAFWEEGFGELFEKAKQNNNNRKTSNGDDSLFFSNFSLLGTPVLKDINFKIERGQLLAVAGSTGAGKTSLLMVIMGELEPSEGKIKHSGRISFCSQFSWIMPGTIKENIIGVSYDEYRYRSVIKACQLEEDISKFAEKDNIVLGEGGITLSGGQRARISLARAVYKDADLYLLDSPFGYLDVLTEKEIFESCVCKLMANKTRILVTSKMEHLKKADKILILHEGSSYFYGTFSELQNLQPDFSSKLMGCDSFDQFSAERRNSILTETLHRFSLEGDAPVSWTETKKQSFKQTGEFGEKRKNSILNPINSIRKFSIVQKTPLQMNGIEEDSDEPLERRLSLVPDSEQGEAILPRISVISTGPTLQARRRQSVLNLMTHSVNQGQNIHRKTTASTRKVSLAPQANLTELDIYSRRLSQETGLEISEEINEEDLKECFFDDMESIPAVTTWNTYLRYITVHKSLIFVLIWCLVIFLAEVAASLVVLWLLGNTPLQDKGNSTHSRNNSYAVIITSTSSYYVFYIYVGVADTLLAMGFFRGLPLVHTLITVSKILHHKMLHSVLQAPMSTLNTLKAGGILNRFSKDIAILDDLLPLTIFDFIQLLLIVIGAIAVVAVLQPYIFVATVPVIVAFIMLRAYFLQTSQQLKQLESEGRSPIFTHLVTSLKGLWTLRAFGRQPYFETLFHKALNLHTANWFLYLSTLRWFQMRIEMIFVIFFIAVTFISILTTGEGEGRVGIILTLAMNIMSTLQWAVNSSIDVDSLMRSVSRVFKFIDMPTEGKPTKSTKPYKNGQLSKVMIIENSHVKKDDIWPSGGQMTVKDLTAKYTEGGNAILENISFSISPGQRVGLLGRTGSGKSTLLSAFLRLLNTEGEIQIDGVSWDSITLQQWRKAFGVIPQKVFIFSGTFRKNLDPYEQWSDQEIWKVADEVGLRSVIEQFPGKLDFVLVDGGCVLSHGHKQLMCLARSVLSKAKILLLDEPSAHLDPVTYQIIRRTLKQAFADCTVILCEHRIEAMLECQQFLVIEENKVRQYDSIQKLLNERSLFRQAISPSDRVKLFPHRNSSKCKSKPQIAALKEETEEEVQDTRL
For data set [5], the system named is Cystic fibrosis transmembrane conductance regulator (Homo sapiens), P13569 [F508del]. As to the kind of experiment: Corrector activity at CFTR F508del mutant in human CFBE41o- cells assessed as increase in CFTR mutant activity at 5 uM in presence of VX-445 incubated for 24 hrs. In kind it is cell-based. The procedure, abridged: as §1
Sequence of Cystic fibrosis transmembrane conductance regulator (Homo sapiens), P13569 [F508del] (P13569 as listed by the source): as above
Data set [6] in a line: Aggregation property of the compound in PBS buffer at pH 7.5 by 1D 1H-NMR analysis. In kind it is physicochemical. Put shortly:
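Solubility by 1H 1D NMR and aggregation by WaterLOGSY at 298 K in PBS pH 7.5 with 1 μM ZnCl2, 1 mM DTT, 10% D2O, 1% DMSO-d6. Theoretical concentrations 20, 50 and 100 μM, with 200 μM 4-trifluoromethyl benzoic acid as internal reference. WaterLOGSY: mixing time 1.7 s, relaxation delay 2 s, 256 scans.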

On to `Cc1ns/c(=N\C(=N\c2ccccc2)c2ccccc2)n1Cc1ccccc1`, for which the outcome (in data set [1]; in the data set with CFBE41o- [3]; in data set [5]) was Active. Besides, the Activity result is given as “Non-Toxic” with CFBE41o- [2] and “Not Active” in data set [6]. The compound also returned an EC50 in data set [4] of 2600 nM.
